Article PMC3206162 (The international journal of biochemistry & cell biology, 2011)
Where two headings read alike, the source gives them in different places. No end group written: not given here.

Tests used:
LEC [1] = assay: CytoTox-ONE LDH release cytotoxicity assay on LEC; details: 72 h, complete media control = 100%
MEC [2] = assay: CytoTox-ONE LDH release cytotoxicity assay on MEC; details: 72 h, complete media control = 100%; for LDH level, MEC: 10μM peptide; for LDH activity compared to the control, MEC: 100μM peptide
HUVEC [3] = type: cell-based, human; details: 72 h
MEC [4] = type: cell-based, human; details: 72 h
HUVEC [5] = assay: CytoTox-ONE LDH release cytotoxicity assay on HUVEC; details: 10μM peptide, 72 h
LEC [6] = test system: LEC
cell apoptosis = details: cited from earlier work
LEC [7] = type: cell-based, human; details: 72 h
LEC [8] = assay: RTCA E-plate LEC adhesion assay; type: cell-based, human; details: read-out: IC50 LEC adhesion; cell index at 1 h; 100, 33, 11, 3.7, 1.2μM
Procedure, shortened: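 LEC seeded at 25,000 cells/well in EGM-2MV medium onto E-plate wells already holding peptide, so the cells dilute the peptide to its final concentration. Plate equilibrated 30 min at room temperature, then loaded into the RTCA system. Cell index analysed at 1 h as the adhesion read-out.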

LEC [9] = details: 20 h

## RLRLLTLQSWLL [SP5001]
LEC [1]
  LDH activity compared to the control, LEC: significant LDH activity
MEC [2]
  LDH level, MEC: more than 150%
  LDH activity compared to the control, MEC: more than 200%
HUVEC [3]
  IC50: 50.7 ± 31.8 µM
MEC [4]
  IC50: 52.4 ± 27.8 µM

## LLRLLLLIESWLE [SP5030]
HUVEC [5]
  cytotoxic (LDH) activity, HUVEC: significant cytotoxic activity
MEC [4]
  IC50: 93.2 ± 42.3 µM

## LLRISLLLIESWLE [SP5033]
LEC [6]
  LDH activity compared to the control, LEC: significant LDH activity
MEC [4]
  IC50: 81.1 ± 37.2 µM

## LLRISLLLIQSWLE [tilted PRL peptide, reference compound]
Cell apoptosis; ref Nguyen et al., 2006
  cell apoptosis: led to cell apoptosis

## LMRKSQILISSWF [SP5028]
MEC [2]
  LDH level, MEC: more than 150%
  LDH activity compared to the control, MEC: more than 200%
HUVEC [3]
  IC50: 58.2 ± 35.2 µM

## LLRSSLILLQGSWF [SP5031]
LEC [7]
  IC50: 158 ± 122 µM
LEC [8]
  IC50: 24.2 µM
HUVEC [3]
  IC50: 96.9 ± 34.3 µM
MEC [4]
  IC50: 83.4 ± 21.9 µM
LEC [9]
  IC50: 25.1 µM

## LLHISLLLIESRLE [SP5032]
HUVEC [5]
  cytotoxic (LDH) activity, HUVEC: significant cytotoxic activity
MEC [4]
  IC50: 80.1 ± 47.9 µM

B1: PRL protein: prolactin (PRL) protein (protein, UniProt P01236 29-227, looked up)
Prolactin: LPICPGGAARCQVTLRDLFDRAVVLSHYIHNLSSEMFSEFDKRYTHGRGFITKAINSCHTSSLATPEDKEQAQQMNQKDFLSLIVSILRSWNEPLYHLVTEVRGMQEAPEAILSKAVEIEEQTKRLLEGMELIVSQVHPETKENEIYPVWSGLPSLQMADEESRLSAYYNLLHCLRRDSHKIDNYLKLLKCRIIHNNNC
Cell apoptosis; prostate cancer model, ref Giuffrida et al., 2010
  apoptosis in a prostate cancer model: induced apoptosis
